Tests used:
[1] = biological target: Tyrosine-protein kinase BTK (Homo sapiens) (UniProt Q06187); test: Inhibition of BTK at 1 uM
In short: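 Ambit KINOMEscan screen at a single concentration across a 250–400 kinase panel, recorded as percent inhibition. Selectivity was expressed as S(90), the fraction of kinases inhibited >90%.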

[2] = tested on: T1, Receptor-type tyrosine-protein kinase FLT3 (Homo sapiens), P36888 [K663Q]; test: Inhibition of FLT3 K663Q mutant at 1 uM
T1 sequence (whole entry): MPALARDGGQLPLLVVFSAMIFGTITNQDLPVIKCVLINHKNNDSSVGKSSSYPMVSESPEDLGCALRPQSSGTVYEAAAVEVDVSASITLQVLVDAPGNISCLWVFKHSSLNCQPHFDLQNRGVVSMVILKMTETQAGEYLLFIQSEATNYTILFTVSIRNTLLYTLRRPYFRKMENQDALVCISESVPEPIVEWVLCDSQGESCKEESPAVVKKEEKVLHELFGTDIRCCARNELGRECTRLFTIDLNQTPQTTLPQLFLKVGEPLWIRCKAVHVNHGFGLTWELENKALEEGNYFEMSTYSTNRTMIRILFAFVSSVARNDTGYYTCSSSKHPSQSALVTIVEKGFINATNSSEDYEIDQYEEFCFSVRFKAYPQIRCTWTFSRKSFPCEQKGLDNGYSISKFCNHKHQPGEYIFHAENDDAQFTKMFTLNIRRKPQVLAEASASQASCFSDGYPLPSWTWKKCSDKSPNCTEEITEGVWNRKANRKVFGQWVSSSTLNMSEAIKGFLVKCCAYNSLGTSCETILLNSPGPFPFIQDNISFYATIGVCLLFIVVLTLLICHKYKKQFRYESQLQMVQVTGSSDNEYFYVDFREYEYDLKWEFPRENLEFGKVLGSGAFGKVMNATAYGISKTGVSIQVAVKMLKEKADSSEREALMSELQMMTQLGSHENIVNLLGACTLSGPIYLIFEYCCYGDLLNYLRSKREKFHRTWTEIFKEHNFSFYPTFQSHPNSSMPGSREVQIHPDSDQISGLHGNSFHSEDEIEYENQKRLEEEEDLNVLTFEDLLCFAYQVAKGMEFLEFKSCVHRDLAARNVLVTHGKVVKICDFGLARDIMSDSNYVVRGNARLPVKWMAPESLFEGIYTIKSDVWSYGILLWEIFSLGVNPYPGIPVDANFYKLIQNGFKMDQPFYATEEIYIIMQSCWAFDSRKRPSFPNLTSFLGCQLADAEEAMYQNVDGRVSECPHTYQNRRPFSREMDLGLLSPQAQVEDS

[3] = biological target: T2, Serine/threonine-protein kinase TAO1 (Homo sapiens) (UniProt Q7L7X3); test: Inhibition of TAOK1 at 1 uM
T2 sequence (whole entry): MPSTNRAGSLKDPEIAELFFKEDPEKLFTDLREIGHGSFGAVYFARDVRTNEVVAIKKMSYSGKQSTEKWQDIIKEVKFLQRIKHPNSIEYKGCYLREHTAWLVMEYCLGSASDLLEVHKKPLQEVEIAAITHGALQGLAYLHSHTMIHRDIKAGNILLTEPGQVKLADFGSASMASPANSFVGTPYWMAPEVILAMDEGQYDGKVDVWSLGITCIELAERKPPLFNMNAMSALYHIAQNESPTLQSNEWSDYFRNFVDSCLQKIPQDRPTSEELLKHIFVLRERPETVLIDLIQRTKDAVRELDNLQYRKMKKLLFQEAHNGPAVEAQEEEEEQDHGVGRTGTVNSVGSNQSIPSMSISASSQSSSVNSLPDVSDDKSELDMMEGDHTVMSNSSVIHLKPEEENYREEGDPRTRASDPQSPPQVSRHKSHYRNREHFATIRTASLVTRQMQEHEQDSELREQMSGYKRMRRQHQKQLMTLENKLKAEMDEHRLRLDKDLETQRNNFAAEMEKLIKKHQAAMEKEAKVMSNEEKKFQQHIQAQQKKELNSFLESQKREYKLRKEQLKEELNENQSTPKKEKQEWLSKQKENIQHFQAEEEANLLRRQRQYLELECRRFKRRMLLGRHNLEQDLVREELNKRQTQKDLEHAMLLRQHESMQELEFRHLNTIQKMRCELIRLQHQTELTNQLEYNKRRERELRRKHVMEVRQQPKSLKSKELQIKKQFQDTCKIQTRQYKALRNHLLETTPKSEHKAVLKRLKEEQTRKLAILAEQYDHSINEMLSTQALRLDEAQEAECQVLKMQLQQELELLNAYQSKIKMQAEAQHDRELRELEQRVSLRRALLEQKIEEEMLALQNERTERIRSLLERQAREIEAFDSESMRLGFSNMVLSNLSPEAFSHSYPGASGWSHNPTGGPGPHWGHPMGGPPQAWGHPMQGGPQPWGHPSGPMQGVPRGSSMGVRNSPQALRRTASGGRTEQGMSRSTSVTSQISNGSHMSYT

[4] = biological target: T3, Mitogen-activated protein kinase kinase kinase 3 (Homo sapiens) (UniProt Q99759); test: Inhibition of MAP3K3 at 1 uM
T3 sequence (whole entry): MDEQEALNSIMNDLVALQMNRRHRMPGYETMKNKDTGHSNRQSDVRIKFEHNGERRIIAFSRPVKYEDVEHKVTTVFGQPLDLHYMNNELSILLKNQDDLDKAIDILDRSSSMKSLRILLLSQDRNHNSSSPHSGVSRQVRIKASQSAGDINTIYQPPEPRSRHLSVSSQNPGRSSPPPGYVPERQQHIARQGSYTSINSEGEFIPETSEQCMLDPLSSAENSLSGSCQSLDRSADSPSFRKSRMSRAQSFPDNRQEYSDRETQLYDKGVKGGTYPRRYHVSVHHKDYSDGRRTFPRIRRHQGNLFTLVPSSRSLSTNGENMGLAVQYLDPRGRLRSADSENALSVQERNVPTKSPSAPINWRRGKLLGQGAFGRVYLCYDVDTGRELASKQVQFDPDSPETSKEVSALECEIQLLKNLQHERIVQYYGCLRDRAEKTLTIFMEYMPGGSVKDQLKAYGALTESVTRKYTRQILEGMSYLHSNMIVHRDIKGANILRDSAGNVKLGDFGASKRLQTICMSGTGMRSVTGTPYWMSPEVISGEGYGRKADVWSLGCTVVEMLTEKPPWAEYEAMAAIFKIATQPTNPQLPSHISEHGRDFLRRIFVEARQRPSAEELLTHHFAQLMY

[5] = biological target: Tyrosine-protein kinase JAK1 (Homo sapiens) (UniProt P23458); test: Inhibition of JAK1 JH1 catalytic domain at 1 uM
In short: (§1)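 Single-concentration screen on the Ambit KINOMEscan platform, run against a panel of 250–400 kinases. Per-kinase inhibition was also summarized as S(90), the fraction of kinases inhibited by more than 90%.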

[6] = biological target: Tyrosine-protein kinase JAK2 (Homo sapiens) (UniProt O60674); test: Inhibition of JAK2 JH1 catalytic domain at 1 uM; in short: as §1
Sequence of Tyrosine-protein kinase JAK2 (Homo sapiens) (O60674 whole entry, the tested form may be a part): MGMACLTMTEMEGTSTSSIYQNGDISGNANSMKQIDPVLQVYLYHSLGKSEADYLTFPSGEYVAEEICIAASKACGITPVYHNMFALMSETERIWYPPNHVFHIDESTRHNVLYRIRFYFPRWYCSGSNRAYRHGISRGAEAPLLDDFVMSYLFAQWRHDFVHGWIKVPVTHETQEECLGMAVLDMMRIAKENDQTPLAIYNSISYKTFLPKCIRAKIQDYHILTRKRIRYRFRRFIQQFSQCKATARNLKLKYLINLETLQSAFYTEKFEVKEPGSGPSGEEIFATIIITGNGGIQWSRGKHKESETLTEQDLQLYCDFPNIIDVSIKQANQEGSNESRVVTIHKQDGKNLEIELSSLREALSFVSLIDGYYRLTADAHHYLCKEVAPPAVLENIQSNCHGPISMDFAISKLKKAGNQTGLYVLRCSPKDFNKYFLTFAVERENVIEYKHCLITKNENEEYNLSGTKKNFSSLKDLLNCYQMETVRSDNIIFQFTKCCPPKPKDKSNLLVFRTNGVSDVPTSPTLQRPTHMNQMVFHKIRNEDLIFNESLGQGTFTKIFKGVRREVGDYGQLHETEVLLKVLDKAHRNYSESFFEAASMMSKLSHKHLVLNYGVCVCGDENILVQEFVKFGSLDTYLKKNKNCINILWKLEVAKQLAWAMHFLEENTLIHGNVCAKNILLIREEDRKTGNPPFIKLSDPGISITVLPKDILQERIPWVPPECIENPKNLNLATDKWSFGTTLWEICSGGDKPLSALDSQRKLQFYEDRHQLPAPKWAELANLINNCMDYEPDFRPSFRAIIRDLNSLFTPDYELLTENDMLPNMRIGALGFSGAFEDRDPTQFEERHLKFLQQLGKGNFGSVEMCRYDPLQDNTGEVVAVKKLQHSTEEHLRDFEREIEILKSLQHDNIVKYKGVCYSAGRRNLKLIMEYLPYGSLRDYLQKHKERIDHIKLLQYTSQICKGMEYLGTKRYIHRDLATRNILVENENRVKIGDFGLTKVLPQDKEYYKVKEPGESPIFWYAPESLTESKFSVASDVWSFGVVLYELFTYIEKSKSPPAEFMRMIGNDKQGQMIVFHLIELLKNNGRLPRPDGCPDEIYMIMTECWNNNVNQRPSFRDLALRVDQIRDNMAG

Sequence of Tyrosine-protein kinase JAK1 (Homo sapiens) (P23458 whole entry, the tested form may be a part): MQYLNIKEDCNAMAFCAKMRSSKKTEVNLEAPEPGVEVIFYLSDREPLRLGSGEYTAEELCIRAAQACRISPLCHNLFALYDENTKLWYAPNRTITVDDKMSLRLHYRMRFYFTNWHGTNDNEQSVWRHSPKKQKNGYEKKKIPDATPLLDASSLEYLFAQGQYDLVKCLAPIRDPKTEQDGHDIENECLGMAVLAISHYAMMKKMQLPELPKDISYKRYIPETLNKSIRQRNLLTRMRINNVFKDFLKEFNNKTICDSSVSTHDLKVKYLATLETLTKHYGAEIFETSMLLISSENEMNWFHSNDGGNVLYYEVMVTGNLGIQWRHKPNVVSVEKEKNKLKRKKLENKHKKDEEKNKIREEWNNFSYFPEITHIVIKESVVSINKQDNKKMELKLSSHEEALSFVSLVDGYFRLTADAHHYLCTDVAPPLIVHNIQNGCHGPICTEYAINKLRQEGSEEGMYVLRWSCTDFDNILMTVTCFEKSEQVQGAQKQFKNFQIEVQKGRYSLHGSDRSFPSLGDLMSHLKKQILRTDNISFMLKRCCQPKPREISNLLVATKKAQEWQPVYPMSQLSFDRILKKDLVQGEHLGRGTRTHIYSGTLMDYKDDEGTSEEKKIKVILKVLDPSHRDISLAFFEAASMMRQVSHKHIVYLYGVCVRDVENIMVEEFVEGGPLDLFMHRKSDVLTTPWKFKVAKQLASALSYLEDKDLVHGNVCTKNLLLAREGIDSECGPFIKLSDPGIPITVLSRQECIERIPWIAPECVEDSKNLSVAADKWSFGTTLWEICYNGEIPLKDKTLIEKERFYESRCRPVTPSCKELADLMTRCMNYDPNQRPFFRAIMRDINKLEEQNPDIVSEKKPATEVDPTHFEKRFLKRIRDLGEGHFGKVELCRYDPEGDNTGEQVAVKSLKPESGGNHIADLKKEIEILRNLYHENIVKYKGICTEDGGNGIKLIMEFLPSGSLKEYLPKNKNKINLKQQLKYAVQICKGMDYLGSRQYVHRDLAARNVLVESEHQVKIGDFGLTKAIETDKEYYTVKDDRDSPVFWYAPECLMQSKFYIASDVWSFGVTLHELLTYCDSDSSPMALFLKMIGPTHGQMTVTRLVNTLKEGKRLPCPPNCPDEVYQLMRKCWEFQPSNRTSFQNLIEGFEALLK
Sequence of Tyrosine-protein kinase BTK (Homo sapiens) (Q06187 whole entry): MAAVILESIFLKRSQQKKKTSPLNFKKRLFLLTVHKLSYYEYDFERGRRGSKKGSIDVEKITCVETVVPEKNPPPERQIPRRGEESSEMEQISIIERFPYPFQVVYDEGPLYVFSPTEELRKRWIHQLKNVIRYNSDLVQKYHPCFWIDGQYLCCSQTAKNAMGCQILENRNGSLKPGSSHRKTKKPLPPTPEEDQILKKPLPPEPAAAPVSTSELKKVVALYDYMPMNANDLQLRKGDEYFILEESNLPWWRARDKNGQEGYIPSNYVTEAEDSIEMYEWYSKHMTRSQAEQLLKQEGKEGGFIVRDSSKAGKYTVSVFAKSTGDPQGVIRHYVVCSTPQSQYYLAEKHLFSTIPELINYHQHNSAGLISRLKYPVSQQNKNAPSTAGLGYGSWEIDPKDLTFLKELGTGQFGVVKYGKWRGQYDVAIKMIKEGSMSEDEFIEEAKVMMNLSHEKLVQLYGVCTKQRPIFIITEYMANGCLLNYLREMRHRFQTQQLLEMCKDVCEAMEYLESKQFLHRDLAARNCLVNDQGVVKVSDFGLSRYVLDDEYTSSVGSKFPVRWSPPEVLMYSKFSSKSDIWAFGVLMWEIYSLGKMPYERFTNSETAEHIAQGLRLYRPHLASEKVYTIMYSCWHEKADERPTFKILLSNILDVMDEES

Row | inhibition [1] | inhibition [2] | inhibition [3] | inhibition [4] | inhibition [5] | inhibition [6] | Structure (SMILES)
1 | < 50% | 92% | < 50% | < 50% | 93% | 94% | CN1CCN(c2ccc(-c3cnc4c(c3)N(Cc3cc(Cl)ccc3C(F)(F)F)CCN4)cn2)CC1
2 | < 50% | – | – | – | < 50% | – | COC1CCN(C(=O)c2ccc(-c3cnc4c(c3)N(Cc3cc(Cl)ccc3C(F)(F)F)CCN4)cc2)CC1
3 | < 50% | – | – | – | – | 95.1% | O=C(O)c1ccc(-c2cnc3c(c2)N(Cc2cc(Cl)ccc2C(F)(F)F)CCN3)cc1

More lines, now with the values behind:

Row | Structure (SMILES) | inhibition [1] | inhibition [2] | inhibition [3] | inhibition [4] | inhibition [5] | inhibition [6]
4 | CN1CCN(c2ccc(-c3cnc4c(c3)N(Cc3cc(Cl)ccc3Cl)CCN4)cn2)CC1 | < 50% | 93% | < 50% | < 50% | 89% | 95%
5 | O=C(c1ccc(-c2cnc3c(c2)N(Cc2cc(Cl)ccc2C(F)(F)F)CCN3)cc1)N1CCCCC1 | < 50% | – | – | – | < 50% | 96.3%
6 | FC(F)(F)c1ccc(Cl)cc1CN1CCNc2ncc(-c3ccnc(N4CCNCC4)c3)cc21 | < 50% | 98% | < 50% | 88% | 78% | 97%
7 | CC(=O)N1CCN(c2cc(-c3cnc4c(c3)N(Cc3cc(Cl)ccc3C(F)(F)F)CCN4)ccn2)CC1 | < 50% | 93% | < 50% | < 50% | 96% | 96%
8 | O=C(c1ccc(-c2cnc3c(c2)N(Cc2cc(Cl)ccc2C(F)(F)F)CCN3)cc1)N1CCC(N2CCCC2)CC1 | < 50% | – | – | – | < 50% | 99.5%
9 | CN1CCN(c2ccc(-c3cnc4c(c3)N(Cc3c(F)ccc(F)c3Cl)CCN4)cn2)CC1 | < 50% | 70% | < 50% | < 50% | < 50% | 77%
10 | CN1CCN(c2ccc(-c3cnc4c(c3)N(Cc3cc(F)ccc3F)CCN4)cn2)CC1 | < 50% | 80% | < 50% | < 50% | 88% | 94.7%

Source: ChEMBL document CHEMBL1165965, “Synthesis and structure-activity relationships of 1,2,3,4-tetrahydropyrido[2,3-b]pyrazines as potent and selective inhibitors of the anaplastic lymphoma kinase” (Bioorg Med Chem, 2010)
